Experimental data as given in ChEMBL document CHEMBL4311965, “Antimicrobial activity of amphipathic α,α-disubstituted β-amino amide derivatives against ESBL - CARBA producing multi-resistant bacteria; effect of halogenation, lipophilicity and cationic character” (Eur J Med Chem, 2019).
In brackets after ≈: the same amount, converted by molar mass.

How the values were obtained:
[1] = tested on: Staphylococcus aureus; test: Antibacterial activity against Staphylococcus aureus ATCC 9144 cultured in MHB medium assessed as no bacterial growth incubated at 37 degC for 24 hrs by microdilution susceptibility test; assay type: functional; settings: ATCC 9144, 24 h
Summary of the method: (§1)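 Broth microdilution per CLSI M07-A9 with modifications. Inoculum about 2.5–3 x 10⁴ cells/mL in Mueller-Hinton broth, mixed 1:1 with test derivative. DMSO stocks diluted in double-distilled water, final DMSO <1%. Incubation 24 h at 37 °C (20 °C for C. glutamicum). Growth and sterility controls included; oxytetracycline reference.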

[2] = tested on: Corynebacterium glutamicum; test: Antibacterial activity against Corynebacterium glutamicum ATCC 13032 cultured in MHB medium assessed as no bacterial growth incubated at 20 degC for 24 hrs by microdilution susceptibility test; assay type: functional; settings: ATCC 13032, 24 h; summary of the method: as §1
[3] = tested on: Pseudomonas aeruginosa; test: Antibacterial activity against Pseudomonas aeruginosa PA01 DSM 19880 (ATCC 15692) cultured in MHB medium assessed as no bacterial growth incubated at 37 degC for 24 hrs by microdilution susceptibility test; assay type: functional; settings: PAO1 DSM 19880 (ATCC 15692); summary of the method: as §1
[4] = tested on: Erythrocyte; test: Hemolytic activity against human RBC incubated for 1 hr; assay type: cell-based
Summary of the method: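 Heparinized human blood washed three times in warm PBS and set to 10% hct. Erythrocytes at 1% v/v final, with compound in PBS (DMSO <1%), shaken 1 h at 37 °C and then centrifuged. Supernatant absorbance read at 405 and 545 nm after PBS background subtraction. Haemolysis taken relative to 1% Triton X-100. Three independent replicates, EC50 averaged.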

[5] = tested on: MRC5; test: Cytotoxicity against human MRC5 cells assessed as reduction in cell viability incubated for 4 hrs by CellTiter 96 Aqueous One Solution Reagent based assay; settings: MRC5, 4 h
Summary of the method: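 HepG2 and MRC-5 cells seeded at 35 000 and 15 000 cells/well respectively, then held overnight at 37 °C, 5% CO₂. Compounds in serum-free MEM Earle's applied for 4 h. MTS reagent (CellTiter 96 AQueous One) added for a further 1 h, absorbance read at 485 nm. Survival expressed relative to medium (negative) and Triton X-100 (positive) controls.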

[6] = Selectivity index, ratio of EC50 for hemolytic activity against human RBC to MIC for antibacterial activity against Staphylococcus aureus ATCC 9144; assay type: toxicity; settings: human red blood cells (RBC)
Summary of the method: (§2)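 Selectivity index is the RBC haemolysis EC50 divided by the MIC against the E. coli or S. aureus reference strain.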

[7] = Selectivity index, ratio of EC50 for hemolytic activity against human RBC to MIC for antibacterial activity against Escherichia coli ATCC 25922; assay type: toxicity; settings: human red blood cells (RBC); summary of the method: as §2
[8] = tested on: Staphylococcus aureus; test: Antibacterial activity against multidrug-resistant Staphylococcus aureus WIS cultured in MHB medium assessed as reduction in bacterial growth incubated for 24 hrs by microdilution susceptibility test; assay type: functional
Summary of the method: (§3)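 Broth microdilution per CLSI M07-A9 (modified). Working solutions made from concentrated DMSO stocks kept at r.t., diluted in double-distilled water, final DMSO <1%. Inoculum 1–1.2 x 10⁶ cells/mL in Mueller-Hinton broth, mixed 1:1 with compound. 37 °C, 24 h, four parallels. Read as OD₆₀₀. Where precipitation left residual OD, the point of major OD decrease was taken as the inhibitory concentration.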

[9] = tested on: Staphylococcus aureus; test: Antibacterial activity against multidrug-resistant Staphylococcus aureus IHT 99040 cultured in MHB medium assessed as reduction in bacterial growth incubated for 24 hrs by microdilution susceptibility test; assay type: functional; settings: IHT 99040, 24 h; summary of the method: as §3
[10] = tested on: Enterococcus faecium; test: Antibacterial activity against multidrug-resistant Enterococcus faecium 50673722 cultured in BHIB medium assessed as reduction in bacterial growth incubated for 24 hrs by microdilution susceptibility test; assay type: functional; settings: Enterococcus faecium, 50673722, 24 h
Summary of the method: (§4)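 Enterococci grown in Brain Heart Infusion broth, otherwise broth microdilution per CLSI M07-A9 (modified). Concentrated DMSO stocks kept at r.t. and diluted in double-distilled water, final DMSO <1%. Inoculum 1–1.2 x 10⁶ cells/mL mixed 1:1 with compound. 37 °C, 24 h, four parallels. OD₆₀₀ read-out, lowest concentration with no growth.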

[11] = tested on: Enterococcus faecium; test: Antibacterial activity against multidrug-resistant Enterococcus faecium K36-18 cultured in BHIB medium assessed as reduction in bacterial growth incubated for 24 hrs by microdilution susceptibility test; assay type: functional; settings: K36-18, 24 h; summary of the method: as §4
[12] = tested on: Enterococcus faecium; test: Antibacterial activity against multidrug-resistant Enterococcus faecium 50758899 cultured in BHIB medium assessed as reduction in bacterial growth incubated for 24 hrs by microdilution susceptibility test; assay type: functional; settings: Enterococcus faecium, 50758899, 24 h; summary of the method: as §4
[13] = tested on: Escherichia coli; test: Antibacterial activity against multidrug-resistant Escherichia coli 50676002 producing New Delhi metallo-beta-lactamase-1 cultured in MHB medium assessed as reduction in bacterial growth incubated for 24 hrs by microdilution susceptibility test; assay type: functional; settings: Escherichia coli, 50676002, 24 h; summary of the method: as §3
[14] = tested on: Escherichia coli; test: Antibacterial activity against multidrug-resistant Escherichia coli 50857972 producing imipenem-type carbapenemase-26 cultured in MHB medium assessed as reduction in bacterial growth incubated for 24 hrs by microdilution susceptibility test; assay type: functional; settings: Escherichia coli, 50857972, 24 h; summary of the method: as §3
[15] = tested on: Pseudomonas aeruginosa; test: Antibacterial activity against multidrug-resistant Pseudomonas aeruginosa K44-24 producing imipenem-type carbapenemase-14 cultured in MHB medium assessed as reduction in bacterial growth incubated for 24 hrs by microdilution susceptibility test; assay type: functional; settings: K44-24, 24 h; summary of the method: as §3
[16] = tested on: Pseudomonas aeruginosa; test: Antibacterial activity against multidrug-resistant Pseudomonas aeruginosa 50692172 producing New Delhi metallo-beta-lactamase-1 cultured in MHB medium assessed as reduction in bacterial growth incubated for 24 hrs by microdilution susceptibility test; assay type: functional; settings: Pseudomonas aeruginosa, 50692172, 24 h; summary of the method: as §3
[17] = tested on: Pseudomonas aeruginosa; test: Antibacterial activity against multidrug-resistant Pseudomonas aeruginosa 50692520 producing Verona integron encoded metallo beta-lactamse cultured in MHB medium assessed as reduction in bacterial growth incubated for 24 hrs by microdilution susceptibility test; assay type: functional; settings: Pseudomonas aeruginosa, 50692520, 24 h; summary of the method: as §3
[18] = tested on: Klebsiella pneumoniae; test: Antibacterial activity against multidrug-resistant Klebsiella pneumoniae K47-25 producing carbapenemase-2 cultured in MHB medium assessed as reduction in bacterial growth incubated for 24 hrs by microdilution susceptibility test; assay type: functional; settings: K47-25, 24 h; summary of the method: as §3
[19] = tested on: Klebsiella pneumoniae; test: Antibacterial activity against multidrug-resistant Klebsiella pneumoniae 50531633 producing New Delhi metallo-beta-lactamase-1 and oxcillinase-181 cultured in MHB medium assessed as reduction in bacterial growth incubated for 24 hrs by microdilution susceptibility test; assay type: functional; settings: Klebsiella pneumoniae, 50531633, 24 h; summary of the method: as §3
[20] = tested on: Acinetobacter baumannii; test: Antibacterial activity against multidrug-resistant Acinetobacter baumannii K12-21 producing oxcillinase-58 cultured in MHB medium assessed as reduction in bacterial growth incubated for 24 hrs by microdilution susceptibility test; assay type: functional; settings: K12-21, 24 h; summary of the method: as §3
[21] = tested on: Acinetobacter baumannii; test: Antibacterial activity against multidrug-resistant Acinetobacter baumannii K44-35 producing oxcillinase-23 cultured in MHB medium assessed as reduction in bacterial growth incubated for 24 hrs by microdilution susceptibility test; assay type: functional; settings: K44-35, 24 h; summary of the method: as §3
[22] = tested on: Acinetobacter baumannii; test: Antibacterial activity against multidrug-resistant Acinetobacter baumannii K55-13 producing oxcillinase-24 cultured in MHB medium assessed as reduction in bacterial growth incubated for 24 hrs by microdilution susceptibility test; assay type: functional; settings: K55-13, 24 h; summary of the method: as §3

| Compound | MIC [1] [µg/mL] | MIC [2] [µg/mL] | MIC [3] [µg/mL] | EC50 [4] [µg/mL] | EC50 [5] [µg/mL] | selectivity ratio [6] | selectivity ratio [7] | MIC [8] [µg/mL] | MIC [9] [µg/mL] | MIC [10] [µg/mL] | MIC [11] [µg/mL] | MIC [12] [µg/mL] | MIC [13] [µg/mL] | MIC [14] [µg/mL] | MIC [15] [µg/mL] | MIC [16] [µg/mL] | MIC [17] [µg/mL] | MIC [18] [µg/mL] | MIC [19] [µg/mL] | MIC [20] [µg/mL] | further results |
| --- | --- | --- | --- | --- | --- | --- | --- | --- | --- | --- | --- | --- | --- | --- | --- | --- | --- | --- | --- | --- | --- |
| NCCNC(=O)C(CN)(Cc1ccc(C(F)(F)F)cc1)Cc1ccc(C(F)(F)F)cc1 | 8 (≈ 17.9 µM) | 4 (≈ 8.94 µM) | 32 (≈ 71.5 µM) | 289 (≈ 646 µM) | 16 (≈ 35.8 µM) | 36 | 18 | > 32 | > 32 | 16 (≈ 35.8 µM) | 16 (≈ 35.8 µM) | 32 (≈ 71.5 µM) | > 32 | 32 (≈ 71.5 µM) | > 32 | > 32 | > 32 | > 32 | 32 (≈ 71.5 µM) | > 32 | MIC [21]: > 32 µg/mL; MIC [22]: > 32 µg/mL |
| NCCNC(=O)C(CN)(Cc1cc(C(F)(F)F)cc(C(F)(F)F)c1)Cc1cc(C(F)(F)F)cc(C(F)(F)F)c1 | 4 (≈ 6.86 µM) | 1 (≈ 1.71 µM) | 4 (≈ 6.86 µM) | 48 (≈ 82.3 µM) | 11 (≈ 18.9 µM) | 12 | 12 | 16 (≈ 27.4 µM) | 8 (≈ 13.7 µM) | 8 (≈ 13.7 µM) | 8 (≈ 13.7 µM) | 4 (≈ 6.86 µM) | 16 (≈ 27.4 µM) | 8 (≈ 13.7 µM) | > 32 | 32 (≈ 54.8 µM) | > 32 | 32 (≈ 54.8 µM) | 16 (≈ 27.4 µM) | 8 (≈ 13.7 µM) | MIC [21]: 16 µg/mL (≈ 27.4 µM); MIC [22]: 16 µg/mL (≈ 27.4 µM) |
| NCCNC(=O)C(CN)(Cc1cc(Br)cc(Br)c1)Cc1cc(Br)cc(Br)c1 | 2 (≈ 3.19 µM) | 2 (≈ 3.19 µM) | 4 (≈ 6.38 µM) | 58 (≈ 92.5 µM) | 17 (≈ 27.1 µM) | 29 | 15 | 16 (≈ 25.5 µM) | 16 (≈ 25.5 µM) | 8 (≈ 12.8 µM) | 8 (≈ 12.8 µM) | 8 (≈ 12.8 µM) | 16 (≈ 25.5 µM) | 8 (≈ 12.8 µM) | 32 (≈ 51 µM) | > 32 | > 32 | 16 (≈ 25.5 µM) | 16 (≈ 25.5 µM) | 32 (≈ 51 µM) | MIC [21]: 32 µg/mL (≈ 51 µM); MIC [22]: 16 µg/mL (≈ 25.5 µM) |
| NCCNC(=O)C(CN)(Cc1ccccc1C(F)(F)F)Cc1ccccc1C(F)(F)F | 32 (≈ 71.5 µM) | 8 (≈ 17.9 µM) | 64 (≈ 143 µM) | 312 (≈ 697 µM) | 42 (≈ 93.9 µM) | 10 | 10 | > 32 | 32 (≈ 71.5 µM) | 32 (≈ 71.5 µM) | > 32 | > 32 | > 32 | > 32 | > 32 | > 32 | > 32 | > 32 | > 32 | > 32 | MIC [21]: > 32 µg/mL; MIC [22]: > 32 µg/mL |
